# Published values collected from several papers.
# Compare with care: the assays were run in different laboratories.
# Target: Cyclin-dependent kinase 9 (CDK9, Homo sapiens, UniProt P50750)
Compound,read-out,method,tested at,remaining binding [%]
N#Cc1ccccc1CSc1nnc2c(n1)[nH]c1ccccc12,binding,competition with immobilised ligand,10 µM,84
O=C(O)[C@H]1[C@H](Cn2nnc3ccccc3c2=O)CC[C@@H]1C(=O)c1ccc(OCCC2CCOCC2)cc1,cell-free assay,competition with immobilised ligand,1 µM,72
C[C@@H]1CN(c2ccc3ncc(-c4ccc5[nH]nc(C6CC6)c5c4)n3n2)C[C@H](C)O1,binding,competition with immobilised ligand,50 nM,79
C[C@@H](c1cccc(C#N)c1)n1cc(Cl)cc(C(N)=O)c1=N,cell-free assay,competition with immobilised ligand,1 µM,91
O=C(c1ccc(Nc2ncc(Cl)c(-c3ccc(Cl)s3)n2)cc1)N1CCC(N2CCCC2)CC1,binding,competition with immobilised ligand,1 µM,68
COc1ccnn2ncc(-c3ccnc(N(C)C)n3)c12,binding,,1 µM,100
O=C(NCCCN1CCOCC1)c1ccc(Nc2nccc(-c3cc4ccccc4s3)n2)cc1,binding,competition with immobilised ligand,1 µM,52
CN(c1ccnc(CNc2nc(Nc3ccc4c(c3)CC(=O)N4)ncc2C(F)(F)F)n1)S(C)(=O)=O,cell-free assay,competition with immobilised ligand,1 µM,84
C[C@@H](c1ccc(-n2cnc3c(N)ncnc32)cc1)N1CCc2nn(C)c(Cc3ccccc3)c2C1=O,binding,competition with immobilised ligand,0.1 µM,85
CC(C)(C)c1ccc(-c2nc(CBr)nn2-c2cccc(O)c2)cc1,cell-free assay,competition with immobilised ligand,10 µM,91
O=C(NCC1CCOCC1)c1n[nH]cc1NC(=O)c1c(F)cccc1F,binding,competition with immobilised ligand,1 µM,83
CN(C)c1nccc(-c2cnc3ncccn23)n1,binding,,1 µM,100
CNC(=O)[C@@H]1CC[C@@H](n2c(-c3ccc4cnccc4c3)nc3ccc(C(=O)NCc4cccc(C(N)=O)c4)cc32)C1,binding,competition with immobilised ligand,1 µM,100
Nc1ncc2c(n1)-c1c([nH]c3ccc(C#CC4CC4)cc13)CCCC2,binding,competition with immobilised ligand,1 µM,91
CN(C)c1nccc(-c2cnn3ncccc23)n1,binding,,1 µM,100
Cc1c(C(=O)O)cc(-c2ccc(C3CCNCC3)cc2)c2ccc(-c3ccc(C(F)(F)F)cc3)cc12,binding,competition with immobilised ligand,1 µM,100
COc1cnc(Nc2cccc(S(N)(=O)=O)c2)nc1N1CCN(c2ccccc2)CC1,binding,competition with immobilised ligand,1 µM,100
N[C@@H]1CCN(c2nccc(-c3cnn4ncccc34)n2)C1,binding,,1 µM,100
CCOCCn1cc(C(=O)Nc2ccc(-n3nc(-c4cccnc4)cc3C(F)(F)F)cn2)ccc1=O,cell-free assay,competition with immobilised ligand,1 µM,97
O=C(c1ccc(Nc2ncc(Cl)c(-c3cc4ccccc4s3)n2)cc1)N1CCC(N2CCCC2)CC1,binding,competition with immobilised ligand,1 µM,82
Nc1cnc(N2CCc3cc(S(=O)(=O)Nc4c(F)cc(Cl)cc4F)cc(N4CCCC4=O)c32)nc1,cell-free assay,competition with immobilised ligand,1 µM,100
C=CC(=O)N1CCC(C(=O)NCC(=O)N2CCN(c3nc(-c4cnc(N)nc4C(F)F)nc(N4CCOCC4)n3)CC2)CC1,binding,competition with immobilised ligand,1 µM,98
Cc1cnn2ncc(-c3ccnc(N(C)C)n3)c2c1,binding,,1 µM,91
Cc1nccc(COC(=O)N2C[C@@H]3[C@@H](CNC(=O)c4ccc5[nH]nnc5c4)[C@@H]3C2)n1,cell-free assay,competition with immobilised ligand,1 µM,100
